From ChEMBL document CHEMBL2311431, “Synthesis and biological evaluation of some 5-arylidene-2-(1,3-thiazol-2-ylimino)-1,3-thiazolidin-4-ones as dual anti-inflammatory/antimicrobial agents” (Bioorg Med Chem, 2013)
Converted amounts (≈) assume the structure as drawn.

Legend:
Micrococcus flavus [1] = assay: Antibacterial activity against Micrococcus flavus ATCC 10240 after 24 hr by microdilution test; format: functional; conditions: ATCC 10240, 24 h
In short: (§1)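 Broth microdilution in LB medium, about 1.0×10^4 cfu per well; compounds from 1 mg/ml stocks in 5% DMSO. Incubated 24 h. MIC is the lowest concentration with no visible growth under a binocular microscope. Run in duplicate, repeated three times.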

Staphylococcus aureus [2] = assay: Bactericidal activity against Staphylococcus aureus ATCC 6538 after 72 hrs by serial subcultivation method; format: functional; conditions: ATCC 6538, 72 h
Staphylococcus aureus [3] = assay: Antibacterial activity against Staphylococcus aureus ATCC 6538 after 24 hr by microdilution test; format: functional; conditions: ATCC 6538, 24 h; in short: as §1
Listeria monocytogenes [4] = assay: Antibacterial activity against Listeria monocytogenes NCTC 7973 after 24 hr by microdilution test; format: functional; conditions: NCTC 7973, 24 h; in short: as §1
Micrococcus flavus [5] = assay: Bactericidal activity against Micrococcus flavus ATCC 10240 after 72 hrs by serial subcultivation method; format: functional; conditions: ATCC 10240, 72 h
Escherichia coli [6] = assay: Bactericidal activity against Escherichia coli ATCC 35210 after 72 hrs by serial subcultivation method; format: functional; conditions: ATCC 35210, 72 h
Pseudomonas aeruginosa [7] = assay: Antibacterial activity against Pseudomonas aeruginosa ATCC 27853 after 24 hr by microdilution test; format: functional; conditions: ATCC 27853, 24 h; in short: as §1
Bacillus cereus [8] = assay: Antibacterial activity against Bacillus cereus clinical isolate after 24 hr by microdilution test; format: functional; in short: as §1
Bacillus cereus [9] = assay: Bactericidal activity against Bacillus cereus clinical isolate after 72 hrs by serial subcultivation method; format: functional
Escherichia coli [10] = assay: Antibacterial activity against Escherichia coli ATCC 35210 after 24 hr by microdilution test; format: functional; conditions: ATCC 35210, 24 h; in short: as §1
Pseudomonas aeruginosa [11] = assay: Bactericidal activity against Pseudomonas aeruginosa ATCC 27853 after 72 hrs by serial subcultivation method; format: functional; conditions: ATCC 27853, 72 h
Listeria monocytogenes [12] = assay: Bactericidal activity against Listeria monocytogenes NCTC 7973 after 72 hrs by serial subcultivation method; format: functional; conditions: NCTC 7973, 72 h
Aspergillus fumigatus [13] = assay: Fungicidal activity against Aspergillus fumigatus after 72 hrs by serial subcultivation method; format: functional
Penicillium ochrochloron [14] = assay: Antifungal activity against Penicillium ochrochloron ATCC 9112 after 72 hrs by serial dilution technique; format: functional; conditions: ATCC 9112, 72 h
In short: (§2)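 Serial dilution in malt broth; compounds from 1 mg/ml stocks in 5% DMSO; 72 h at 28 °C. MIC is the lowest concentration with no visible growth under a binocular microscope. Run in duplicate, repeated three times.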

Trichoderma viride [15] = assay: Antifungal activity against Trichoderma viride IAM 5061 after 72 hrs by serial dilution technique; format: functional; conditions: IAM 5061, 72 h; in short: as §2
Talaromyces funiculosus [16] = assay: Antifungal activity against Penicillium funiculosum ATCC 36839 after 72 hrs by serial dilution technique; format: functional; conditions: ATCC 36839, 72 h; in short: as §2
Aspergillus niger [17] = assay: Fungicidal activity against Aspergillus niger ATCC 6275 after 72 hrs by serial subcultivation method; format: functional; conditions: ATCC 6275, 72 h
Talaromyces funiculosus [18] = assay: Fungicidal activity against Penicillium funiculosum ATCC 36839 after 72 hrs by serial subcultivation method; format: functional; conditions: ATCC 36839, 72 h
Aspergillus niger [19] = assay: Antifungal activity against Aspergillus niger ATCC 6275 after 72 hrs by serial dilution technique; format: functional; conditions: ATCC 6275, 72 h; in short: as §2
Aspergillus fumigatus [20] = assay: Antifungal activity against Aspergillus fumigatus after 72 hrs by serial dilution technique; format: functional; in short: as §2
Penicillium ochrochloron [21] = assay: Fungicidal activity against Penicillium ochrochloron ATCC 9112 after 72 hrs by serial subcultivation method; format: functional; conditions: ATCC 9112, 72 h
Trichoderma viride [22] = assay: Fungicidal activity against Trichoderma viride IAM 5061 after 72 hrs by serial subcultivation method; format: functional; conditions: IAM 5061, 72 h
Aspergillus flavus [23] = assay: Antifungal activity against Aspergillus flavus ATCC 9643 after 72 hrs by serial dilution technique; format: functional; conditions: ATCC 9643, 72 h; in short: as §2
Aspergillus flavus [24] = assay: Fungicidal activity against Aspergillus flavus ATCC 9643 after 72 hrs by serial subcultivation method; format: functional; conditions: ATCC 9643, 72 h
Mus musculus [25] = assay: Acute toxicity in AKR mouse up to 0.5 mmol/kg, ip; format: organism-based; conditions: in vivo
[26] = molecular target: T1, Prostaglandin G/H synthase 1 (Ovis aries) (UniProt P05979); assay: Inhibition of ovine COX1 assessed as inhibition of PGF2a production by enzyme immunoassay; design: concentration or dose not given beside the values; conditions: concentration not given here
T1 sequence (whole entry): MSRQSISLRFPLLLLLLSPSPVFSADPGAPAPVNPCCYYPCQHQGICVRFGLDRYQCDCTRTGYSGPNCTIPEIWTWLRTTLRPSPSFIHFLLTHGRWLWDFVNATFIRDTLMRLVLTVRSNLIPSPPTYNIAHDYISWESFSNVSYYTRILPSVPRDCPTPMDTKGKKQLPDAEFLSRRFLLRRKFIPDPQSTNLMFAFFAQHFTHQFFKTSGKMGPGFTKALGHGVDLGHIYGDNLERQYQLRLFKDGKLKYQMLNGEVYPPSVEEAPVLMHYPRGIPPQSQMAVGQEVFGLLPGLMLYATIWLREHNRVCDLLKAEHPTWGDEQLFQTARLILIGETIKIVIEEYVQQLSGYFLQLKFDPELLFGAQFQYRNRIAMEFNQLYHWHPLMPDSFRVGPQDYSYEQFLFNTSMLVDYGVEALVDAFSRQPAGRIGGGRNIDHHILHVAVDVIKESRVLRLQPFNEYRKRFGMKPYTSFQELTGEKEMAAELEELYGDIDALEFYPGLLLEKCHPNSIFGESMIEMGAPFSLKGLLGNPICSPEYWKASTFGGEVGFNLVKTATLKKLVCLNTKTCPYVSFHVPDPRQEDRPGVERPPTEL
In short: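 Ovine COX-1 from a commercial screening kit, tested with 0.1 µM arachidonic acid, which is below the saturating level. COX-derived PGH2 is reduced by SnCl2 to PGF2a, quantified by enzyme immunoassay with a broad prostaglandin antibody. At least triplicate.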

[27] = Inhibition of soybean lipoxygenase assessed as inhibition of sodium linolate conversion to 13-hydroperoxylinoleic acid after 4 mins by spectrophotometry; design: species or system Glycine max; conditions: read-out: IC50
Mus musculus [28] = assay: Antiinflammatory activity in AKR mouse assessed as inhibition of carrageenan-induced paw edema at 0.01 mmol/kg, ip measured after 3.5 hrs of carrageenan-challenge; format: functional
In short: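 AKR mice of both sexes (pregnant females excluded), 6-10 per group, fasted during the experiment. Edema induced by intradermal 0.05 mL of 2% carrageenin into the right hind paw. Compound given at 0.01 mmol/kg ip, suspended in water with Tween-80, at the same time as carrageenin.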

Compound | MIC (Micrococcus flavus [1]) [µM] | MBC (Staphylococcus aureus [2]) [µM] | MIC (Staphylococcus aureus [3]) [µM] | MIC (Listeria monocytogenes [4]) [µM] | MBC (Micrococcus flavus [5]) [µM] | MBC (Escherichia coli [6]) [µM] | MIC (Pseudomonas aeruginosa [7]) [µM] | MIC (Bacillus cereus [8]) [µM] | MBC (Bacillus cereus [9]) [µM] | MIC (Escherichia coli [10]) [µM] | MBC (Pseudomonas aeruginosa [11]) [µM] | MBC (Listeria monocytogenes [12]) [µM] | MFC (Aspergillus fumigatus [13]) [µM] | MIC (Penicillium ochrochloron [14]) [µM] | MIC (Trichoderma viride [15]) [µM] | MIC (Talaromyces funiculosus [16]) [µM] | MFC (Aspergillus niger [17]) [µM] | MFC (Talaromyces funiculosus [18]) [µM] | MIC (Aspergillus niger [19]) [µM] | MIC (Aspergillus fumigatus [20]) [µM] | further results
CN[C@@H]1[C@H](O[C@H]2[C@H](O[C@H]3[C@H](O)[C@@H](O)[C@H](N=C(N)N)[C@@H](O)[C@@H]3N=C(N)N)O[C@@H](C)[C@]2(O)C=O)O[C@@H](CO)[C@H](O)[C@H]1O [STREPTOMYCIN] | 86 (≈ 50 µg/mL) | 344 (≈ 200 µg/mL) | 172 (≈ 100 µg/mL) | 258 (≈ 150 µg/mL) | 172 (≈ 100 µg/mL) | 344 (≈ 200 µg/mL) | 172 (≈ 100 µg/mL) | 43 (≈ 25 µg/mL) | 86 (≈ 50 µg/mL) | 172 (≈ 100 µg/mL) | 344 (≈ 200 µg/mL) | 516 (≈ 300 µg/mL) |  |  |  |  |  |  |  |  | 
O=C1N/C(=N\c2nc(-c3ccccc3)cs2)S/C1=C\c1ccccc1Cl | 25 (≈ 9.95 µg/mL) | 100 (≈ 39.8 µg/mL) | 50 (≈ 19.9 µg/mL) | 25 (≈ 9.95 µg/mL) | 25 (≈ 9.95 µg/mL) | 100 (≈ 39.8 µg/mL) | 50 (≈ 19.9 µg/mL) | 25 (≈ 9.95 µg/mL) | 25 (≈ 9.95 µg/mL) | 50 (≈ 19.9 µg/mL) | 100 (≈ 39.8 µg/mL) | 25 (≈ 9.95 µg/mL) | 23.4 (≈ 9.31 µg/mL) | 11.7 (≈ 4.66 µg/mL) | 11.7 (≈ 4.66 µg/mL) | 17.6 (≈ 7 µg/mL) | 23.4 (≈ 9.31 µg/mL) | 23.4 (≈ 9.31 µg/mL) | 17.6 (≈ 7 µg/mL) | 17.6 (≈ 7 µg/mL) | MFC (Penicillium ochrochloron [21]): 23.4 µM (≈ 9.31 µg/mL); MFC (Trichoderma viride [22]): 23.4 µM (≈ 9.31 µg/mL); MIC (Aspergillus flavus [23]): 17.6 µM (≈ 7 µg/mL); MFC (Aspergillus flavus [24]): 23.4 µM (≈ 9.31 µg/mL)
CC(=O)N1CCN(c2ccc(OCC3COC(Cn4ccnc4)(c4ccc(Cl)cc4Cl)O3)cc2)CC1 (centres undefined) [KETOCONAZOLE] |  |  |  |  |  |  |  |  |  |  |  |  | 950 (≈ 505 µg/mL) | 3800 (≈ 2020 µg/mL) | 4750 (≈ 2520 µg/mL) | 380 (≈ 202 µg/mL) | 950 (≈ 505 µg/mL) | 950 (≈ 505 µg/mL) | 380 (≈ 202 µg/mL) | 380 (≈ 202 µg/mL) | MFC (Penicillium ochrochloron [21]): 3800 µM (≈ 2020 µg/mL); MFC (Trichoderma viride [22]): 5700 µM (≈ 3030 µg/mL); MIC (Aspergillus flavus [23]): 2850 µM (≈ 1510 µg/mL); MFC (Aspergillus flavus [24]): 3800 µM (≈ 2020 µg/mL)
COc1ccccc1/C=C1\S/C(=N/c2nccs2)NC1=O | 31.5 (≈ 10 µg/mL) | 63 (≈ 20 µg/mL) | 31.5 (≈ 10 µg/mL) | 31.5 (≈ 10 µg/mL) | 31.5 (≈ 10 µg/mL) | 63 (≈ 20 µg/mL) | 31.5 (≈ 10 µg/mL) | 31.5 (≈ 10 µg/mL) | 31.5 (≈ 10 µg/mL) | 31.5 (≈ 10 µg/mL) | 63 (≈ 20 µg/mL) | 63 (≈ 20 µg/mL) | 31.5 (≈ 10 µg/mL) | 15.8 (≈ 5.01 µg/mL) | 15.8 (≈ 5.01 µg/mL) | 15.8 (≈ 5.01 µg/mL) | 31.5 (≈ 10 µg/mL) | 31.5 (≈ 10 µg/mL) | 15.8 (≈ 5.01 µg/mL) | 15.8 (≈ 5.01 µg/mL) | Activity (Mus musculus [25]): Non-toxic; inhibition [26]: 86%; MFC (Penicillium ochrochloron [21]): 31.5 µM (≈ 10 µg/mL); MFC (Trichoderma viride [22]): 31.5 µM (≈ 10 µg/mL); IC50 [27]: 63 µM; MIC (Aspergillus flavus [23]): 23.6 µM (≈ 7.49 µg/mL); MFC (Aspergillus flavus [24]): 31.5 µM (≈ 10 µg/mL); inhibition in vivo at 10 µmol/kg (Mus musculus [28]): 50%
Cc1csc(/N=C2\NC(=O)/C(=C/c3ccc(Cl)cc3)S2)n1 | 30 (≈ 10.1 µg/mL) | 240 (≈ 80.6 µg/mL) | 120 (≈ 40.3 µg/mL) | 30 (≈ 10.1 µg/mL) | 60 (≈ 20.2 µg/mL) | 240 (≈ 80.6 µg/mL) | 30 (≈ 10.1 µg/mL) | 30 (≈ 10.1 µg/mL) | 30 (≈ 10.1 µg/mL) | 120 (≈ 40.3 µg/mL) | 120 (≈ 40.3 µg/mL) | 60 (≈ 20.2 µg/mL) | 15.2 (≈ 5.1 µg/mL) | 7.6 (≈ 2.55 µg/mL) | 7.6 (≈ 2.55 µg/mL) | 7.6 (≈ 2.55 µg/mL) | 15.2 (≈ 5.1 µg/mL) | 15.2 (≈ 5.1 µg/mL) | 15.2 (≈ 5.1 µg/mL) | 15.2 (≈ 5.1 µg/mL) | Activity (Mus musculus [25]): Non-toxic; inhibition [26]: 74%; MFC (Penicillium ochrochloron [21]): 15.2 µM (≈ 5.1 µg/mL); MFC (Trichoderma viride [22]): 15.2 µM (≈ 5.1 µg/mL); IC50 [27]: 76 µM; MIC (Aspergillus flavus [23]): 15.2 µM (≈ 5.1 µg/mL); MFC (Aspergillus flavus [24]): 15.2 µM (≈ 5.1 µg/mL); inhibition in vivo at 10 µmol/kg (Mus musculus [28]): 42%
